Assay outcomes as filed in PubChem BioAssay.
Shown are actives, neighbours in structure and some others; about 1.8% of the full set was active somewhere.
CXCR6 block = inhibitors of human CXCR6 receptor; CHO-K1 PathHunter CXCR6 beta-arrestin, luminescence; inhibition, % at 20 µM; 360,000 tested, 0.36% active; AID 602244; in the data active = inhibition above about 34%, passing the limit was not always enough;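 note: antagonist mode with CXCL16 agonist at 10 nM final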
Target sequence (O00574 whole entry, looked up): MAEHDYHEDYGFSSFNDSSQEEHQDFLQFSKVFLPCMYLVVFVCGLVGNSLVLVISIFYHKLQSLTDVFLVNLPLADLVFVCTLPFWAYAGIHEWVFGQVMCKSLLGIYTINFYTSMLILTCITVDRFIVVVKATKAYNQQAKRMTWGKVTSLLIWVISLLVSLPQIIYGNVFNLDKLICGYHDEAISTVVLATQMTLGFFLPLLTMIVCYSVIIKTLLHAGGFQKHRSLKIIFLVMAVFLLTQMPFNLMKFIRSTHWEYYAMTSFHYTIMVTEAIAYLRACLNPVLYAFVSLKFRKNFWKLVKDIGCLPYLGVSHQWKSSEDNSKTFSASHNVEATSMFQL
APJ antagonist = blocks the human apelin receptor APJ | P35414 | 330,000 tested, 0.32% active | inhibition, % at 20 µM | AID 2521 | CHO-K1 APJ beta-arrestin complementation, luminescence;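 active = inhibition above about 40% at 20 µM, limit read from the data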;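 note: cells challenged with 10 nM apelin-13 agonist together with compound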
APJ ag = agonists of human APJ apelin receptor. P35414. CHO-K1 APJ PathHunter beta-arrestin, luminescence; 0% DMSO wells, 100% apelin. activation, % at 20 µM. 330,000 tested, 0.11% active. AID 2520;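 active = activation more than six SD over the plate average, tested at 20 µM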
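assay system = CHO-K1 APJ beta-arrestin complementation cell line | input = cell density 1000 per well | dosing = compound 20 µM once, DMSO 1% | timing = compound 90 min 25 °C, reagent 1 h | measured by = luminescence from split beta-galactosidase complementation, Galacton Star/Emerald II substrate | read-out basis = APJ agonist activity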
EBI2 block = blocks human EBI2 receptor beta-arrestin signaling; P32249; EBI2 beta-arrestin recruitment, luminescence, 7a,25-OHC stimulated; inhibition, % at 5 µM; 360,000 tested, 0.81% active; AID 651636; in the data active = inhibition above about 38%;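 note: enzyme fragment complementation signal reports receptor beta-arrestin coupling in cells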
B2AR ag = agonists of human beta-2 adrenergic receptor inducing internalization; P07550; AID 504454; 340,000 tested, 0.43% active; response, % (no concentration beside the values); Am2.2-beta2AR cells, FAP receptor internalization, flow cytometry;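 active = response above a set limit, near 3 SD of response in nonfluorescent compounds, cut at about 42% in these data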
CCR6 antagonist = blocks CCL20-driven beta-arrestin recruitment at human CCR6; P51684; CHO-K1 CCR6 PathHunter beta-arrestin, luminescence, CCL20-stimulated; inhibition, % at 20 µM; 340,000 tested, 0.49% active; AID 493098;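 active = compounds whose inhibition of the agonist-driven luminescence signal at 20 µM reaches about 50%, limit read from the data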;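 note: cells stimulated with CCL20 at 14 nM final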
EBI2 conf = EBI2 (human) antagonism, single concentration confirmation; shares compounds with EBI2 block; EBI2 beta-arrestin luminescence, 7a,25-OHC antagonism; inhibition, % at 5 µM; 2,400 tested, 29% active; AID 651997;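 active = inhibition of at least 50%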
EBI2 ag = activates EBI2, counter-screen for EBI2 antagonists; shares compounds with EBI2 block; EBI2-expressing cells, agonist mode, luminescence, 60 min; 0% vehicle, 100% 7α,25-dihydroxycholesterol control; activation, % at 5 µM; 2,400 tested, under 10 active;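 active = activation of at least 50%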
bGal counter = counter-screen for EBI2 antagonists: E. coli beta-galactosidase inhibition. inhibition, % at 5 µM. purified beta-galactosidase, luminescent Galacton Star, 15 min. 2,400 tested, 1% active. shares compounds with EBI2 block;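 active = replicate-average signal at least 3 plate SD below neutral wells, shown as high inhibition, flagging enzyme-inhibiting false positives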;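 note: higher means stronger loss of beta-gal luminescence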
Large screens that a line does not name were inactive (follow-up assays come after a bar, where shown).

Brc1ccc(-c2nnc3sc(CN4CCN(c5ccccc5)CC4)cn23)cc1	EBI2 block 75.2 | EBI2 conf inactive | EBI2 ag inactive | bGal counter inactive
Cc1ccc(OCC(O)CNS(=O)(=O)c2ccccc2C(=O)N2CCCCC2)cc1 (configuration not stated)	EBI2 block 46 | EBI2 conf inactive | EBI2 ag inactive | bGal counter inactive
COc1ccc(NC(=O)c2cc(-c3cccnc3)nc3ccc(C)cc23)cc1OC	none (no result: APJ antagonist, APJ ag)
CCOC(=O)C1(C)CCN1C(=O)c1ccccc1OC(F)(F)F (configuration not stated)	none (no result: APJ antagonist, APJ ag, B2AR ag, CCR6 antagonist)
O=C(NCc1cccs1)c1csc([C@@H]2C[C@H](O)[C@@H](CO)O2)n1	none (no result: APJ antagonist, APJ ag, B2AR ag, CCR6 antagonist)
COC(=O)c1ccc(N=c2sc(C(=O)OC)cc(=O)n2C)cc1	EBI2 block 66 (no result: APJ antagonist, APJ ag) | EBI2 conf 78 | EBI2 ag inactive | bGal counter inactive
COc1ccc(CCC(=O)N2CCN(S(=O)(=O)c3ccc(OC)c([N+](=O)[O-])c3)CC2)cc1	EBI2 block 54 (no result: APJ antagonist, APJ ag, B2AR ag, CCR6 antagonist) | EBI2 conf inactive | EBI2 ag inactive | bGal counter inactive
COc1ccc(/C=C(/CC(=O)NCc2ccc(Cl)cc2)c2nc3ccccc3s2)cc1	EBI2 block 38.9 | EBI2 conf inactive | EBI2 ag inactive | bGal counter inactive
O=[N+]([O-])c1nn(-c2ccccc2)n(O)c1=NCCc1ccccc1	none
CCN1C(=O)CS/C1=N\S(=O)(=O)c1ccc(Cl)cc1	none
O=C(c1cc(=O)c2ccccc2o1)N1CCN(c2ccccc2F)CC1	EBI2 block 64 | EBI2 conf inactive | EBI2 ag inactive | bGal counter inactive
COC(=O)c1cccc(NC(=O)c2cc3ccccc3o2)c1	EBI2 block 44 | EBI2 conf inactive | EBI2 ag inactive | bGal counter inactive
C[C@@H]1COC(=O)[C@H](Cc2ccc(F)cc2)C/C=C\C[C@@H](CC(=O)NCCO)C(=O)N1	none
COc1cc2c(cc1OC)C(c1cccc([N+](=O)[O-])c1)NC(=O)C2 (configuration not stated)	none
COc1cccc(OCCNc2cc(N3CCCCC3)ccc2[N+](=O)[O-])c1	EBI2 block 61 | EBI2 conf inactive | EBI2 ag inactive | bGal counter inactive
CN(C)S(=O)(=O)n1cnc([C@@H]2[C@@H]3C(=O)OC[C@@H]3C[C@]23N=CN(Cc2ccccc2)C3=O)c1	none
CC(=O)c1cccc(-c2ccnc3c2CC(C(=O)NCc2ccco2)O3)c1 (configuration not stated)	none (no result: APJ antagonist, APJ ag, B2AR ag, CCR6 antagonist)
O=C(NC1CCCC1)c1cc(COc2ccc3ncccc3c2)on1	none
CCC(=O)Nc1ccccc1C(=O)N1CCOCC1	none
CCCCNC(=O)C1C(c2ccc(OC)cc2)=Nc2ccccc2N1C(=O)c1cccnc1 (configuration not stated)	none (no result: CXCR6 block, APJ antagonist, APJ ag, B2AR ag, CCR6 antagonist)
OCC[C@H]1C[C@@H](O)[C@H](O)[C@@]2(Cc3ccccc3CO2)O1	none
COc1ccc(OCCNc2cc(N3CCOCC3)ccc2[N+](=O)[O-])cc1	none
O=C(COc1ccc(Br)cc1)Nc1ccc(S(=O)(=O)Nc2ccccn2)cc1	EBI2 block 43 | EBI2 conf inactive | EBI2 ag inactive | bGal counter inactive
CC1CCCCC1NC(=O)C1CCC(CNS(=O)(=O)c2ccc3c(c2)C(C)(C)C(=O)N3C)CC1 (configuration not stated)	none (no result: APJ antagonist, APJ ag, B2AR ag, CCR6 antagonist)
COCCN1C(=O)c2cc(C(=O)Nc3cccc(F)c3)ccc2C1Nc1cccc(F)c1 (configuration not stated)	EBI2 block 75.2 | EBI2 conf inactive | EBI2 ag inactive | bGal counter inactive
CCCCn1nnnc1C(c1cc2ccccc2o1)N1CCN(c2ncccc2C#N)CC1 (configuration not stated)	EBI2 block 48 (no result: APJ antagonist, APJ ag, B2AR ag, CCR6 antagonist) | EBI2 conf inactive | EBI2 ag inactive | bGal counter inactive
